Source: ChEMBL document CHEMBL2069305, “Discovery and optimization of a series of liver X receptor antagonists” (Bioorg Med Chem Lett, 2012)

Experiments:
[1] = molecular target: T1, Oxysterols receptor LXR-beta (Homo sapiens, UniProt P55055); test: Displacement of [3H]N-(4-(1,1,1,3,3,3-hexafluoro-2-hydroxypropan-2-yl)phenyl)-N-methylbenzenesulfonamide from GST-tagged LXRbeta ligand binding domain after 1 hr by scintillation proximity assay
T1 sequence (P55055 whole entry): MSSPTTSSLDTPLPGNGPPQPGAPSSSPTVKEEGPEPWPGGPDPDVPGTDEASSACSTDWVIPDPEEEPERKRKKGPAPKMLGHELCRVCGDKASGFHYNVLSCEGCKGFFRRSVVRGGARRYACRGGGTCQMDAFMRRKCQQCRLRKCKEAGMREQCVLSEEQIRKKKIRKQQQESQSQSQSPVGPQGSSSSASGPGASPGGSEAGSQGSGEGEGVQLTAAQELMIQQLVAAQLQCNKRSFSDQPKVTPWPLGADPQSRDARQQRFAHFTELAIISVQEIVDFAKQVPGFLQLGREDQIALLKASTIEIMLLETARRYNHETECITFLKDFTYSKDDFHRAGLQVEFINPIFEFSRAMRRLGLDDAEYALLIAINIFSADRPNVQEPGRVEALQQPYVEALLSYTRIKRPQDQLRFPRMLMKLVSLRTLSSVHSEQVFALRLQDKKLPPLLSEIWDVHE

HEK293 = test: Cytotoxicity against human HEK293 cells; format: cell-based
[2] = Clearance in Sprague-Dawley rat at 0.5 mg/kg, iv; format: ADME, organism-based; design: dose 0.5 mg/kg, route intravenous; conditions: in vivo
Summary of the method: (§1)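 Single intravenous dose of 0.5 mg/kg in rats; three animals per study.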

Liver microsomes [3] = test: Drug metabolism in rat liver microsomes assessed as oxidative cleavage of isobutyl group; format: ADME, Microsome
[4] = Mean residence time in Sprague-Dawley rat at 0.5 mg/kg, iv; format: ADME, organism-based; design: dose 0.5 mg/kg, route intravenous; conditions: in vivo; summary of the method: as §1
[5] = Volume of distribution at steady state in Sprague-Dawley rat at 0.5 mg/kg, iv; format: ADME, organism-based; design: dose 0.5 mg/kg, route intravenous; conditions: in vivo, read-out: Vdss; summary of the method: as §1
Liver microsomes [6] = test: Drug metabolism in rat liver microsomes assessed as isobutyl-hydroxylation; format: ADME, Microsome
[7] = AUC in Sprague-Dawley rat at 5 mg/kg, po; format: ADME, organism-based; design: dose 5 mg/kg, route oral; conditions: plasma
Summary of the method: (§2)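 Male Sprague–Dawley rats given a single oral dose of 5 mg/kg; three animals per study.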

[8] = Metabolic stability in rat liver microsomes assessed as compound remaining at 1 uM after 30 mins; format: ADME, Microsome; conditions: read-out: Stability
[9] = Oral bioavailability in Sprague-Dawley rat at 5 mg/kg; format: ADME, organism-based; conditions: in vivo; summary of the method: as §2
[10] = AUC in Sprague-Dawley rat at 0.5 mg/kg, iv; format: ADME, organism-based; design: dose 0.5 mg/kg, route intravenous; conditions: plasma; summary of the method: as §1
[11] = molecular target: T1, Oxysterols receptor LXR-beta; test: Antagonist activity at LXRbeta ligand binding domain expressed in HEK293 cells coexpressing GAL4 assessed as decrease in […]N-(4-(1,1,1,3,3,3-hexafluoro-2-hydroxypropan-2-yl)phenyl)-N-methylbenzenesulfonamide-induced activity after 20 hrs by luciferase reporter gene assay; format: cell-based

CN(c1ccc(C(O)C(F)(F)F)cc1)S(=O)(=O)c1ccccc1 (stereo unspecified)
IC50 [1]: > 10 µM

CN(c1ccc(C(O)(c2nnn[nH]2)C(F)(F)F)cc1)S(=O)(=O)c1ccccc1 (stereo unspecified)
IC50 [1]: > 10 µM

CN(c1ccc(C(O)(Cc2ccccc2)C(F)(F)F)cc1)S(=O)(=O)c1ccccc1 (stereo unspecified)
IC50 [1]: > 10 µM

CN(c1ccc(C(O)(c2ncc[nH]2)C(F)(F)F)cc1)S(=O)(=O)c1ccccc1 (stereo unspecified)
IC50 [1]: > 10 µM

CN(c1ccc(C(O)(c2nnc[nH]2)C(F)(F)F)cc1)S(=O)(=O)c1ccccc1 (stereo unspecified)
IC50 [1]: > 10 µM

CC(C)CC#CC(O)(c1ccc(N(C)S(=O)(=O)c2ccccc2)cc1)C(F)(F)F (stereo unspecified)
IC50 [1]: > 30 µM

CC(C)CN(c1ccc(C(O)(C#Cc2ccc(S(C)(=O)=O)cc2)C(F)(F)F)cc1)S(=O)(=O)c1ccccc1 (stereo unspecified)
Activity (HEK293): Non-toxic
clearance [2]: 80 mL/min/kg
Drug metabolism (Liver microsomes [3]): Active
MRT [4]: 1.3 h
Vd [5]: 4.4 L/kg
Drug metabolism (Liver microsomes [6]): Active
AUC [7]: 86 ng·h/mL
remaining at 0.5 h, 1 µM [8]: < 5%
bioavailability [9]: 9%
AUC [10]: 102 ng·h/mL

CC(C)CN(c1ccc(C(O)(C#Cc2ccc(S(C)(=O)=O)cc2)C(F)(F)F)cc1)S(=O)(=O)c1cccc(C#N)c1 (stereo unspecified)
Activity (HEK293): Non-toxic

CC(C)CN(c1ccc(C(O)(C#Cc2ccc(S(=O)(=O)c3ccccc3)cc2)C(F)(F)F)cc1)S(=O)(=O)c1cccc(C#N)c1 (stereo unspecified)
IC50 [11]: > 10 µM
IC50 [1]: > 10 µM

CS(=O)(=O)c1ccc(C#CC(O)(c2ccc(N(CC(F)(F)F)S(=O)(=O)c3ccccc3)cc2)C(F)(F)F)cc1 (stereo unspecified)
remaining at 0.5 h, 1 µM [8]: 85%

CS(=O)(=O)c1ccc(C#CC(O)(c2ccc(N(CCC(F)(F)F)S(=O)(=O)c3ccccc3)cc2)C(F)(F)F)cc1 (stereo unspecified)
remaining at 0.5 h, 1 µM [8]: 42%

CC(C)(C)CN(c1ccc(C(O)(C#Cc2ccc(S(C)(=O)=O)cc2)C(F)(F)F)cc1)S(=O)(=O)c1ccccc1 (stereo unspecified)
remaining at 0.5 h, 1 µM [8]: 36%

CS(=O)(=O)c1ccc(C#CC(O)(c2ccc(N(CC3CC3)S(=O)(=O)c3ccccc3)cc2)C(F)(F)F)cc1 (stereo unspecified)
clearance [2]: 18.3 mL/min/kg
MRT [4]: 2.2 h
Vd [5]: 2.3 L/kg
AUC [7]: 1380 ng·h/mL
remaining at 0.5 h, 1 µM [8]: > 95%
bioavailability [9]: 31%

CS(=O)(=O)c1ccc(C#CC(O)(c2ccc(N(CC3CCC3)S(=O)(=O)c3ccccc3)cc2)C(F)(F)F)cc1 (stereo unspecified)
remaining at 0.5 h, 1 µM [8]: < 5%

CS(=O)(=O)c1ccc(C#CC(O)(c2ccc(N(CC3CCCC3)S(=O)(=O)c3ccccc3)cc2)C(F)(F)F)cc1 (stereo unspecified)
remaining at 0.5 h, 1 µM [8]: < 5%

CN(c1ccc(C(C)(O)C(F)(F)F)cc1)S(=O)(=O)c1ccccc1 (stereo unspecified)
IC50 [1]: > 10 µM
